Data published in paper PMC6767012 (Clinical Pharmacology in Drug Development, 2018).
Read-outs that look alike come from different tables or passages of the source.

Legend:
[1] = assay type: in vivo, human; conditions: single oral 180 mg; for Effect of high-fat meal on total exposure (AUC): fed vs fasted; for Reduction of Cmax under fed versus fasted conditions: high-fat meal; for half-life: t1/2 (terminal elimination half-life)
ALK resistance mutations = conditions: nonclinical studies; cited from earlier work
[2] = Food effect study: safety and tolerability; assay type: in vivo, human; conditions: for Incidence of treatment-emergent adverse events (TEAEs): single oral 180 mg, healthy subjects
Method in brief: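 Phase 1, single-centre, randomised, open-label, 2-period, 2-sequence crossover in healthy nonsmoking adults aged 18–55, BMI 18–30 kg/m2, at least 50 kg. Single morning oral dose (2 × 90-mg tablets) with about 240 mL water, after an overnight fast of at least 10 h, or with a standardised high-fat meal 30 ± 5 min before dosing. Washout at least 16 days. Adverse events were tracked until 7 days after the last dose, alongside vital signs, haematology, chemistry, urinalysis, physical exams and 12-lead ECG.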

[3] = single oral 180-mg dose, healthy subjects; cited from earlier work
CYP2C8 and CYP3A4 = conditions: human liver microsomes and hepatocytes; cited from earlier work
[4] = cited from earlier work
ALK+ NSCLC = conditions: 180 mg orally once daily with 7-day lead-in at 90 mg; crizotinib-refractory ALK+ NSCLC; cited from earlier work
[5] = healthy subjects; cited from earlier work
[6] = cited from earlier work; remark: listed apart in the source
[7] = patients with advanced ALK+ NSCLC; cited from earlier work

Q: Which “Effect of high-fat meal on total exposure (AUC)” value [1] does the source give for `COc1cc(N2CCC(N3CCN(C)CC3)CC2)ccc1Nc1ncc(Cl)c(Nc2ccccc2P(C)(C)=O)n1` [Brigatinib] here?
A: The value was “no effect”.

Q: And the “Effect of high-fat meal on total exposure (AUC)” value ([1]; listed as brigatinib)?
A: Its value is “similar”.

Q: And the “Reduction of Cmax under fed versus fasted conditions” value [1]?
A: The value was 13%.

Q: And the “Reduction of Cmax under fed versus fasted conditions” value ([1]; listed as brigatinib)?
A: Its value is “approximately 13%”.

Q: And the Cmax ([1]; human, plasma, po, 180 mg, Geometric mean (% CV), fasted, N = 21)?
A: The Cmax was 701 ng/mL.

Q: And the Cmax ([1]; human, plasma, po, 180 mg, Geometric mean (% CV), fed (high-fat meal), N = 24)?
A: The Cmax was 605 ng/mL.

Q: What about the Cmax ([1]; human, plasma, po, 180 mg, Mean (SD), fed (high-fat meal), healthy subjects, N = 24) of the same compound?
A: Its Cmax is 622 ng/mL.

Q: And the Tmax ([1]; human, plasma, po, 180 mg, Tmax, Median (minimum-maximum), fed (high-fat meal), N = 24)?
A: The Tmax was 5 h.

Q: And the half-life ([1]; human, plasma, po, 180 mg, Mean (SD), fasted, N = 21)?
A: Its half-life is 31 h.

Q: And the half-life ([1]; human, plasma, po, 180 mg, Mean (SD), fed (high-fat meal), N = 24)?
A: The half-life was 31.1 h.

Q: And the “Activity against all ALK resistance mutations tested” value (ALK resistance mutations)?
A: Its value is “potent activity”.

Q: And the Subjects with cough ([2]; fasted)?
A: Its Subjects with cough is 24%.

Q: What about the Subjects with headache ([2]; fasted) of the same compound?
A: The Subjects with headache was 14%.

Q: And the Subjects with nausea ([2]; fasted)?
A: The Subjects with nausea was 14%.

Q: What about the Subjects with somnolence ([2]; fasted) of the same compound?
A: Its Subjects with somnolence is 14%.

Q: And the “Abnormalities in laboratory findings, vital signs, ECGs, or physical examination” value ([2]; fasted and fed)?
A: The value was “no clinically significant abnormalities”.

Q: And the “Deaths or serious TEAEs” value ([2]; fasted and fed)?
A: The value was “No deaths or serious TEAEs”.

Q: What about the “Intensity of TEAEs” value ([2]; fasted and fed) of the same compound?
A: The value was “mild”.

Q: And the “Incidence of treatment-emergent adverse events (TEAEs)” value ([2]; fasted)?
A: The value was 48%.

Q: What about the Subjects with headache ([2]; fed) of the same compound?
A: The Subjects with headache was 4%.

Q: And the Subjects with nausea ([2]; fed)?
A: The Subjects with nausea was 4%.

Q: What about the Subjects with somnolence ([2]; fed) of the same compound?
A: The Subjects with somnolence was 4%.

Q: What about the “Incidence of treatment-emergent adverse events (TEAEs)” value ([2]; fed (high-fat meal)) of the same compound?
A: The value was 46%.

Q: And the “Administered dose excreted in the feces” value [3]?
A: Its value is 65%.

Q: What about the “Administered dose excreted in the urine” value [3] of the same compound?
A: Its value is 25%.

Q: And the Metabolizing enzymes (CYP2C8 and CYP3A4)?
A: The Metabolizing enzymes was “cytochrome P450 (CYP)2C8 and CYP3A4”.

Q: And the “Steady-state systemic exposure versus dose” value ([4]; 60 mg to 240 mg once daily)?
A: Its value is “dose proportional”.

Q: And the “Geometric mean apparent oral clearance at steady-state” value ([4]; 180 mg orally once daily)?
A: The value was 10.6 L/h.

Q: And the “Mean plasma elimination half-life” value ([4]; 180 mg orally once daily)?
A: The value was 25 h.

Q: What about the “Confirmed objective response rate” value (ALK+ NSCLC) of the same compound?
A: Its value is 56%.

Q: What about the Median progression-free survival (ALK+ NSCLC) of the same compound?
A: The Median progression-free survival was 16.7 months.

Q: Which “Decrease of exposure (both Cmax and AUC) following a high-fat meal” value [5] does the source give for `C[C@@H](Oc1cc(-c2cnn(C3CCNCC3)c2)cnc1N)c1c(Cl)ccc(F)c1Cl` [Crizotinib] here?
A: Its value is 14%.

Q: What does the source list for `Cc1cc(Nc2ncc(Cl)c(Nc3ccccc3S(=O)(=O)C(C)C)n2)c(OC(C)C)cc1C1CCNCC1` [ceritinib]?
A: Effect of food on exposure [6]: increases exposure; Cmax and AUC0–24 of 450 mg taken with food versus 750 mg fasted [7]: comparable; Incidence of gastrointestinal toxicities, 450 mg with food versus 750 mg fasted [7]: lower incidence
